Among the data in ChEMBL document CHEMBL4028906, “Allosteric Inhibitors of SHP2 with Therapeutic Potential for Cancer Treatment” (J Med Chem, 2017) are IC50 and inhibition values, retold here.

For orientation: pIC50 means the negative decadic logarithm of the IC50, by convention in mol/L. Low values mean a large IC50, high ones a small IC50.

Molecules are shown by their SMILES. pIC50: −log10 of the molar value. Activity calls are given as the source filed them. No cut-off for these calls is given here. Bounds are passed on as bounds.

One test concerns the target Tyrosine-protein phosphatase non-receptor type 11 (Homo sapiens, UniProt Q06124). The test can be described thus: Allosteric inhibition of SHP2 PTP domain (unknown origin) expressed in Escherichia coli BL21(DE3) using DIFMUP as substrate preincubated for 20 mins followed by substrate addition measured after 20 mins by phosphatase assay. In short, it runs like this: (§1)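 His-tagged SHP2 constructs expressed in E. coli BL21(DE3) (0.5 mM IPTG, 5 h, 30 °C) and Ni-column purified. 1.5 nM enzyme preincubated 20 min at room temperature with compound in 0.1 M sodium acetate pH 5.0. DIFMUP then added, 20 min further, fluorescence at 358/455 nm. Eight 3-fold dilutions, duplicate wells, IC50 from at least three independent experiments.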
Molecule `CC1(C)CC(Nc2nc(-c3ccccc3)cs2)CC(C)(C)N1` gave a pIC50 below 4.00.

A further test concerns the target T1, Tyrosine-protein phosphatase non-receptor type 11 (Homo sapiens) (UniProt Q06124).
T1 sequence (whole entry): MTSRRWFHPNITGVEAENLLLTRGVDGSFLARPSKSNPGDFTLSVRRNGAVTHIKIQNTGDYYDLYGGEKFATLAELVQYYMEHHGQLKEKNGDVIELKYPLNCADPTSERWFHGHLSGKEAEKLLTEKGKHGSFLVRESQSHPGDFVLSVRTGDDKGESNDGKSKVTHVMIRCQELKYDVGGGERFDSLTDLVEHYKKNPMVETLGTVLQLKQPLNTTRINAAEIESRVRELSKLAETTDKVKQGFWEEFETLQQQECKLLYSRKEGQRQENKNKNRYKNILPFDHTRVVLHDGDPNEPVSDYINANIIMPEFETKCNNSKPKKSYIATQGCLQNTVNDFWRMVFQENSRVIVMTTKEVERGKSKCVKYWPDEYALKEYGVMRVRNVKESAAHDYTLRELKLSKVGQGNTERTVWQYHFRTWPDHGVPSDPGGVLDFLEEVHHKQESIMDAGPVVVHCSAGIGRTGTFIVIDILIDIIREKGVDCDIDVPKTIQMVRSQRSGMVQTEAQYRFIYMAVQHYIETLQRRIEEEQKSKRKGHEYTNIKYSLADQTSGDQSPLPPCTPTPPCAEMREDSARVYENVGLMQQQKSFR
The test can be described thus: Allosteric inhibition of SHP2 in human NCI-H661 cells assessed as downregulation of phosphorylated AKT levels at 20 uM after 2 hrs by Western blot analysis. In kind it is cell-based. The gist of the method:
(§2)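 NCI-H661 cells in 6-well plates exposed to inhibitor 2 h at 37 °C. RIPA lysates separated by SDS-PAGE, transferred to PVDF, milk-blocked, probed overnight at 4 °C for pERK1/2, ERK1/2, pAKT and AKT. Repeated at least three times.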
`CC1(N)CCN(c2nc(-c3cc4ccccc4s3)cs2)CC1`: the inhibition result was “inactive”.

Test system in the next test: not listed separately
Briefly: Allosteric inhibition of SHP2 E76A mutant (unknown origin) expressed in Escherichia coli BL21(DE3) using DIFMUP as substrate preincubated for 20 mins followed by substrate addition measured after 20 mins by phosphatase assay. Also on record: species or system Homo sapiens. The gist of the method: as §1
With `c1ccc2cc(-c3csc(NCC4CCCNC4)n3)ccc2c1` (stereo unspecified), the pIC50 was 5.83. The same measure, in the same setting: next, `CC1(N)CCN(c2nc(-c3ccc4cc(C(=O)O)ccc4c3)cs2)CC1`: 4.29. Molecule `COc1ccc2cc(-c3csc(N4CCC(C)(N)CC4)n3)ccc2c1` showed a pIC50 of 5.61. This pIC50 is 1.32 log units higher than that of the molecule before.

The molecule `c1ccc2cc(-c3csc(NC4CCNCC4)n3)ccc2c1` gave a pIC50 of 6.14. Same read-out and setting: then `CC1(N)CCN(c2nc(-c3cccc(-c4ccc(C#N)cc4)c3)cs2)CC1`, with 5.75. The same measure, in the same setting: next, `CC1(N)CCN(c2nc(-c3ccc(-c4ccc(F)cc4)cc3)cs2)CC1`: 4.85; `CC1(N)CCN(c2cnc(-c3cccc(Cl)c3Cl)c(N)n2)CC1`: 6.92; `CC1(C)CC(Nc2nc(-c3ccc(-c4ccccc4)cc3)cs2)CC(C)(C)N1`: 5.27. The same measure, in the same setting: next, `CC1(N)CCN(c2nc(-c3ccc4cc(Cl)ccc4c3)cs2)CC1`: 5.57.

`COC(=O)c1ccc(-c2cccc(-c3csc(N4CCC(C)(N)CC4)n3)c2)cc1` showed a pIC50 of 5.48. Consider `CC1(N)CCN(c2nc(-c3cc4ccccc4s3)cs2)CC1`, for which the pIC50 was below 4.00. `CC1(C)CC(Nc2nc(-c3ccc4ccccc4c3)cs2)CC(C)(C)N1` showed a pIC50 of 5.59.

Regarding `CC1(N)CCN(c2nc(-c3cnc4ccccc4c3)cs2)CC1`, the pIC50 was 4.28. The same measure, in the same setting: then `CC1(N)CCN(c2nc(-c3ccc4cc(CO)ccc4c3)cs2)CC1`, with below 4.00; and `CC1(N)CCN(c2nc(-c3ccc4cc(C#N)ccc4c3)cs2)CC1`, with 5.86. `c1ccc2cc(-c3csc(NC4CCNC4)n3)ccc2c1` (stereo unspecified) showed a pIC50 of 5.78.

Molecule `CC1(N)CCN(c2nc(-c3ccc4ccccc4c3)cs2)CC1` gave a pIC50 of 5.83. In the case of `CC1(N)CCN(c2nc(-c3ccc(-c4ccc(O)cc4)cc3)cs2)CC1`, the pIC50 was 4.69. Still for that read-out and setting: then `CC1CN(c2nc(-c3ccc4ccccc4c3)cs2)CC(C)N1` (stereo unspecified), with 4.91; and `CC1(N)CCN(c2nc(-c3ccc4cc(F)ccc4c3)cs2)CC1`, with 5.90.

For `CC1(N)CCN(c2nc(-c3cccc4c3oc3ccccc34)cs2)CC1`, the pIC50 is 4.33. Against the preceding molecule, the pIC50 is 1.57 log units lower. On the same count and under the same terms, next, `CC1(C)CC(Nc2nc(-c3ccccc3)cs2)CC(C)(C)N1`: 4.72; `COC(=O)c1ccc2cc(-c3csc(N4CCC(C)(N)CC4)n3)ccc2c1`: 5.97.

For the molecule `CN1CCC(Nc2nc(-c3ccc4ccccc4c3)cs2)CC1`, the pIC50 was 5.55. Against the preceding molecule, the pIC50 is 0.42 log units lower. Same read-out and setting: next, `NCC1CCCN(c2nc(-c3ccc4ccccc4c3)cs2)C1` (stereo unspecified): 4.28. `CC1(C)CC(Nc2nc(-c3cccc(-c4ccccc4)c3)cs2)CC(C)(C)N1` gave a pIC50 of 5.49.

As to `CC1(N)CCN(c2nc(-c3cccc(-c4ccccc4)c3)cs2)CC1`, the pIC50 was 5.44. This pIC50 and that of the molecule before are within 0.2 log units of each other.

The target in another test is T1, Tyrosine-protein phosphatase non-receptor type 11 (Homo sapiens). The test can be described thus: Allosteric inhibition of SHP2 in human NCI-H661 cells assessed as downregulation of phosphorylated ERK1/2 levels at 20 uM after 2 hrs by Western blot analysis. In kind it is cell-based. The gist of the method: as §2
As to `CC1(N)CCN(c2nc(-c3cc4ccccc4s3)cs2)CC1`, the inhibition result is “inactive”.

Another test shares this target. Briefly: Allosteric inhibition of SHP2 in human SF268 cells stably expressing Yap-Luc reporter assessed as reduction in YAP transcriptional activity at 3 to 12 uM after 12 hrs by Yap-luciferase reporter gene assay. In kind it is cell-based. The gist of the method:
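SF268 cells stably carrying a Yap-Luc reporter, in RPMI-1640 on 96-well plates, given inhibitor at 3, 6 and 12 μM on day 1. After 12 h, lysates read for Renilla luciferase, normalized to CellTiter-Glo signal; mean±s.d., n=3.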
For the molecule `CC1(N)CCN(c2nc(-c3cc4ccccc4s3)cs2)CC1`, the inhibition result was “inactive”.
